High-throughput results: PubChem BioAssay, several laboratories
CSN deneddyl inh – inhibitors of CSN-mediated cullin deneddylation, primary screen, biochemical, fluorescence polarization, uHTS. COP9 signalosome complex subunit 5 (Homo sapiens), Q92905. Purified CSN, SCF-Nedd8-OG deneddylation. inhibition, % at 12.5 µM. 360,000 tested, 0.38% active. AID 651999, 2013;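 active means pattern-corrected inhibition above about 35%, with an unprinted fluorescence ratio check between 0.5 and 1.5, limit read from the data, passing the limit was not always enough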;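 further: 0% = enzyme with substrate and 100% = substrate without enzyme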
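Assay system: Purified human Csn5 enzyme expressed in HEK293T cells | Amount: Enzyme 0.24 nM | Measured by: Fluorescence polarization readout | Medium: Tris/NaCl/DTT buffer, pH 7.5 | Compound dosing: One concentration, 12.5 µM, 0.25% DMSO | Times: 90 min incubation of compound, enzyme and substrate at room temperature | Control set: no-enzyme wells high, enzyme-with-substrate wells low | Read-out: % inhibition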
IDE inh – human IDE inhibitors in live cells, primary screen, fluorescence polarization, HEK cells, FAbetaB substrate. AID 434962, 2010. FAbetaB cleavage. 320,000 tested, 0.41% active. inhibition, % at 5.59 µM. Insulin-degrading enzyme (Homo sapiens), P14735;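 active means percent inhibition above the average of all tested compounds plus 3 SD, set per screening campaign, cut at about 16% in these data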;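 further: IDE supplied by intact live HEK cells; FP after avidin binding of uncleaved biotin substrate so inhibition keeps polarization high; 0% = DMSO wells and 100% = 60 µM reference IDE inhibitor Ii1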
Rpn11 inh – Rpn11 (PSMD14) deubiquitinase inhibitors, primary screen, biochemical, fluorescence polarization, uHTS | 26S proteasome non-ATPase regulatory subunit 14 (Homo sapiens), O00487 | human 26S proteasome, Ub4-pepOG fluorescence polarization; 20S core pre-blocked with epoxomicin | inhibition, % at 20 µM | 360,000 tested, 0.59% active | AID 588493, 2011;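 active means inhibition at 20 µM, scaled to each plate's controls, above about 33%, limit read from the data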
HNF4A DNA FP – change in binding of human HNF4A to DNA, primary screen, biochemical, fluorescence polarization, FITC-DNA; Hepatocyte nuclear factor 4-alpha (Homo sapiens), P41235; 1 h; activity change, % at 10 µM; 360,000 tested, 0.3% active; in the data active means activity change above about 30%, passing the limit was not always enough
Target sequence (P41235 whole entry, looked up): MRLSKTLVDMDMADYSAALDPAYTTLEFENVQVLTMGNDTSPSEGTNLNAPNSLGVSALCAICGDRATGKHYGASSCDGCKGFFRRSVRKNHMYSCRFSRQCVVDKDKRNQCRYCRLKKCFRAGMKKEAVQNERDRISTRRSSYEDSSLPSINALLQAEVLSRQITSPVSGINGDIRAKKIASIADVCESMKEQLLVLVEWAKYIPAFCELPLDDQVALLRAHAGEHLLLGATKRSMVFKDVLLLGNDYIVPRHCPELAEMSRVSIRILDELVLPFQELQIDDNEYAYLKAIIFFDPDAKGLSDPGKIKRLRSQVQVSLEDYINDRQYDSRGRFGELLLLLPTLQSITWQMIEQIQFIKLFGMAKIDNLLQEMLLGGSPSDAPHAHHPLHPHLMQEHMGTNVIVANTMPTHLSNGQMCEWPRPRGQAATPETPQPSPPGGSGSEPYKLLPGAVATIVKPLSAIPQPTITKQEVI
TPT1 inhibitor – Candida albicans TPT1 enzyme inhibitors, primary screen, biochemical, fluorescence polarization; recombinant caTPT1, FP RNA substrate dephosphorylation; 300,000 tested, 0.81% active; AID 1962, 2009; inhibition, % at 5 µM; tRNA 2'-phosphotransferase TPT1 (Candida albicans SC5314);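 active means inhibition above the mean of all tested compounds plus 3 SD, set per screening campaign, cut at about 24% in these data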;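 further: plate controls were DMSO alone for no effect and ferristatin control at 100 nM for full effect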
IDE act – human IDE activators in live cells, primary screen, fluorescence polarization, HEK cells, FAbeta-B substrate; activation, % at 5.96 µM; AID 493087, 2011; 340,000 tested, 0.073% active; FAbeta-B cleavage; 0% vehicle, 100% cell-free pure enzyme wells;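 active means activation above the mean of all tested compounds plus 3 SD, set per screening campaign, cut at about 17% in these data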
Numbers without * were called inactive; . = no result shown. Shown are actives, neighbours in structure and some others; about 1.7% of the full set was active somewhere.

SMILES | CSN deneddyl inh | IDE inh | Rpn11 inh | HNF4A DNA FP | TPT1 inhibitor | IDE act
C#CCOCCOCCOCCNc1nc(N2CCN(C(=O)CCCCCCCCCCNC(=O)[C@H]([C@@H](C)CC)n3cc(CCCCCN)nn3)CC2)nc(N2CCN(C(=O)CCCCCCCCCCNC(=O)[C@@H]([C@H](C)CC)n3cc(CCCCCN)nn3)CC2)n1 | . | -8.0 | . | . | -2.0 | .
Cc1ccc2c(c1C)NC(C(=O)O)C1CC=CC21 (stereo not given) | 28.2 | 3.8 | 33.8 | -51.9 | 26.0* | 3.2
CCN(Cc1ccccc1)C(=S)Nc1cc(C(=O)OC)ccc1C(=O)OC | 2.1 | 0.1 | -0.4 | 33.2* | 3.0 | 3.2
CCCn1c(N/N=C\C=C\c2ccccc2)nc2c1c(=O)[nH]c(=O)n2C | 7.5 | 16.4* | 0.7 | -1.9 | -5.1 | -1.9
CCOC(=O)c1c(NC(=O)COc2ccc3ccc(=O)oc3c2)sc(C(=O)N(C)C)c1C | 2.8 | -2.1 | -0.2 | 4.2 | 0.4 | 2.1
C=CCN1C(=O)/C(=C/c2ccc(OC(C)=O)c(OCC)c2[N+](=O)[O-])SC1=S | 34.6 | . | 79.0* | 34.8 | . | -5.0
COCCCn1c(C(=O)Nc2ccc3c(c2)OCO3)cc2c(=O)n3cccc(C)c3nc21 | 41.9* | . | 6.0 | 28.9 | . | .
O=C(O)C1=CC(=C(c2ccc(O)c(C(=O)O)c2)c2ccc(O)c(C(=O)O)c2)C=CC1=O | . | -2.1 | . | . | 101.3* | .
C#Cc1ccc2c(c1)COc1c3ccccc3nn1-2 | -1.8 | 3.1 | -3.9 | 0.7 | -0.9 | -1.7
COC(=O)[C@H](C)NC(=O)NCc1ccccc1 | -6.0 | 4.2 | -6.1 | 3.2 | -3.9 | -6.3
Cc1ccc(OCC(=O)N(Cc2nnc(-c3ccccc3Cl)o2)C2CC2)cc1C | -4.6 | -1.4 | -7.0 | -5.0 | . | -0.3
NC(=O)CC(NC(=O)Cc1ccc(Cl)cc1)c1ccc(NC2CCCCC2)c([N+](=O)[O-])c1 (stereo not given) | 96.9 | -2.1 | 21.5 | 4.0 | 0.7 | -1.7
CC(C)=CCCC1(C)C=Cc2c(c(C)cc3c2[nH]c2cc(O)ccc23)O1 (stereo not given) | 1.8 | -5.6 | -0.4 | 1.6 | -2.9 | 24.0*
S=c1[nH]nc(-c2cc(-c3ccccc3)n[nH]2)n1/N=C/C=C/c1ccco1 | 31.0 | 8.2 | 24.5 | -3.7 | 0.3 | .
Nc1cc2nsnc2cc1Br | 38.5* | 2.4 | -48.5 | -30.2 | -14.1 | 1.1
Cc1ccc(C(C)C)cc1OCC(=O)N1CCN(C(=O)c2ccco2)CC1 | -3.6 | -10.3 | -1.7 | 3.3 | -0.4 | -3.1
COc1cc(CCC(=O)OCC(=O)Nc2ccc(F)cc2F)cc(OC)c1OC | 3.1 | 3.3 | 1.8 | -3.2 | 0.7 | 5.2
O=C(CCNC(=O)C1CCN(S(=O)(=O)c2ccccc2)CC1)NCc1cccc(C(F)(F)F)c1 | 2.4 | 3.7 | -2.8 | 38.4* | -3.0 | 2.2
O=C(Nc1ccccc1)c1oc2ccccc2c1NC(=O)C1CC1 | -0.9 | -0.8 | 0.5 | 61.2* | 1.0 | 3.5
CSCCC(NC(=O)c1ccc(C(C)(C)C)cc1)C(=O)OCC(=O)N1CCCC1=O (stereo not given) | 66.7* | -1.4 | -13.0 | -0.2 | . | 2.2
CC(C)c1ccc(/C=C/C(=O)NC(=S)Nc2ccc(CN3CCOCC3)cc2)cc1 | -7.3 | 17.8* | -4.7 | 2.4 | -0.8 | -9.8
COc1ccc(Cn2c(-c3ccc(C)cc3)nc3c(c(=O)c4ccccc4n3C)c2=O)cc1 | 44.5* | 0.5 | -9.1 | 8.0 | 2.0 | 4.0
C#CCOCCOCCOCCNc1nc(N2CCN(C(=O)CCCCCCCCCCNC(=O)[C@H](CCCCN)n3cc(C)nn3)CC2)nc(N2CCN(C(=O)CCCCCCCCCCNC(=O)[C@H](CCCCN)n3cc(CCCC(=O)O)nn3)CC2)n1 | 14.1 | 5.0 | -23.4 | 37.8* | -4.7 | 3.2
C#CCOCCOCCOCCNc1nc(N2CCN(C(=O)CCCCCCCCCCNC(=O)Cn3cc(CCCCCN)nn3)CC2)nc(N2CCN(C(=O)CCCCCCCCCCNC(=O)Cn3cc(CCCCCN)nn3)CC2)n1 | 59.8* | -1.9 | 17.0 | 38.1* | -6.0 | 6.4
Cc1ccc(C)c(N2N=C(C(=O)Nc3cccnc3)CCC2=O)c1 | -0.1 | -4.3 | -4.2 | 4.2 | . | 0.0
SMILES | CSN deneddyl inh | IDE inh | Rpn11 inh | HNF4A DNA FP | TPT1 inhibitor | IDE act
O=C(NNc1ncnc2sccc12)c1ccc(Cl)cc1 | -3.3 | 1.8 | 2.5 | 3.0 | 1.1 | .
O=C(O)C1Nc2c(C(=O)N3CCOCC3)cccc2C2C=CCC12 (stereo not given) | 35.3* | -0.8 | -10.9 | -30.7 | -13.8 | 1.3
Cc1ccc(C2=C/C(=C/c3cccs3)C(=O)O2)cc1 | 48.9* | -1.1 | . | 88.7 | 7.7 | 1.8
CCC(=O)Nc1ccc(NC(=S)NC(=O)c2oc3ccccc3c2C)cc1 | -10.9 | 0.6 | -4.4 | 2.1 | -3.6 | 1.9
CCOc1ccc(S(=O)(=O)N2CCCC(C(=O)NC3CC3)C2)cc1Cl (stereo not given) | 4.3 | -3.9 | -2.1 | 3.0 | 1.9 | 0.4
O=[N+]([O-])c1cc(C(F)(F)F)ccc1NCCOc1ccccc1 | -7.0 | 7.0 | -2.1 | 1.5 | -1.3 | 4.5
CN(C)c1cccc(C(=O)NNC(=O)CN2C(=O)C3CC=CCC3C2=O)c1 (stereo not given) | 4.5 | 3.6 | -2.1 | 1.7 | . | 2.6
Cc1cccc(-c2ccc3c(c2)C2CC3CCN2Cc2ccc3c(c2)OCO3)c1 (stereo not given) | -0.1 | . | 4.8 | 0.0 | . | 2.6
C#CCOCCOCCOCCNc1nc(N2CCN(C(=O)CCCCCCCCCCNC(=O)[C@H]([C@@H](C)CC)n3cc(CCCCCN)nn3)CC2)nc(N2CCN(C(=O)CCCCCCCCCCNC(=O)[C@H](CO)n3cc(CCCCCN)nn3)CC2)n1 | 6.3 | 8.6 | -11.8 | 13.7 | -1.8 | 36.9*
